Source: ChEMBL document CHEMBL1140765, “Synthesis and biological evaluation of 2-trifluoromethyl/sulfonamido-5,6-diaryl substituted imidazo[2,1-b]-1,3,4-thiadiazoles: a novel class of cyclooxygenase-2 inhibitors” (Bioorg Med Chem, 2008)

How the values were obtained:
[1] = tested on: Rattus norvegicus; assay: Antiinflammatory activity in Albino rat assessed as reduction of carrageenan-induced paw edema volume at 10 mg/kg, po after 4 hrs; format: functional; set-up: scale not given: the % may be the effect or the level left
Summary of the method: (§1)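 Male albino rats, six per group, were dosed orally. One hour later they received a subplantar injection of 0.05 mL of 1% carrageenan in 0.9% sterile solution into the left hind paw. Paw volume was read by digital plethysmometer at 0, 2 and 4 h. Percent reduction was calculated as (1 − treated/vehicle control edema volume) × 100, and values are given as mean ± SE.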

[2] = molecular target: T1, Prostaglandin G/H synthase 1 (Ovis aries) (UniProt P05979); assay: Inhibition of ovine COX1 at 10 uM
T1 sequence (whole entry): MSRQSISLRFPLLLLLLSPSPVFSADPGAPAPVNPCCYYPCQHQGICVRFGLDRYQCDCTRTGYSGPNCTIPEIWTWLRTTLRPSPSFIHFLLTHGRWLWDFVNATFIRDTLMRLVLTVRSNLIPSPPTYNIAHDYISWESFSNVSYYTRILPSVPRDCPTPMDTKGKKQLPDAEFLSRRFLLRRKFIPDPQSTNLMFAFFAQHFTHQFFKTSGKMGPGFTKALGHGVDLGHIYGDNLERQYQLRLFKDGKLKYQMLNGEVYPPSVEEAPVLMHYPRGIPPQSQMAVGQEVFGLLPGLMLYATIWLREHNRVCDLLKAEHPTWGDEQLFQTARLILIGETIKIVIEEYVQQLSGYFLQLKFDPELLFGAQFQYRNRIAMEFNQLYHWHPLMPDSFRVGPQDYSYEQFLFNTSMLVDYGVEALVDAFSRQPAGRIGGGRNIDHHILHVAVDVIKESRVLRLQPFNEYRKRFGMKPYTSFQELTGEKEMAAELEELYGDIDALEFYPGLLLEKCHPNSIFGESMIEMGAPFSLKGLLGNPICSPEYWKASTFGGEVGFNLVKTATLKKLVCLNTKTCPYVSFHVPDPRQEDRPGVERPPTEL
Summary of the method: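 Ovine COX-1 activity was measured with a colorimetric inhibitor assay kit that reads the enzyme's peroxidase component. Oxidized TMPD was monitored at 590 nm during reduction of PGG2 to PGH2. Runs were done in duplicate.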

[3] = tested on: Rattus norvegicus; assay: Antiinflammatory activity in Albino rat assessed as reduction of carrageenan-induced paw edema volume at 10 mg/kg, po after 2 hrs; format: functional; set-up: scale not given: the % may be the effect or the level left; summary of the method: as §1
[4] = molecular target: T2, Prostaglandin G/H synthase 1 (Ovis aries, UniProt P05979); assay: Inhibition of ovine COX1
T2 sequence (P05979 whole entry): T1 sequence (whole entry)
Summary of the method: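 Ovine enzyme, colorimetric kit assay read through the peroxidase component: oxidised TMPD appearing during PGG2 to PGH2 reduction monitored at 590 nm; values reported as IC50 in µM, duplicate experiments.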

Structure (SMILES)	Activity [1] [%]	inhibition [2] [%]	Activity [3] [%]	IC50 [4] [µM]
COc1ccc(-c2c(-c3ccc(F)cc3)nc3sc(S(N)(=O)=O)nn23)cc1	51.72	12.9	43.49	
COc1ccc(-c2c(-c3ccc(SC)cc3)nc3sc(C(F)(F)F)nn23)cc1	66.16	10.5	42.38	
Cc1ccc(-c2cc(C(F)(F)F)nn2-c2ccc(S(N)(=O)=O)cc2)cc1 [CELECOXIB]	64.83		48.31	
COc1ccc(-c2nc3sc(C(F)(F)F)nn3c2-c2ccc(OC)cc2)cc1	48.78	15.5	38.03	
CS(=O)(=O)c1ccc(-c2nc3sc(C(F)(F)F)nn3c2-c2ccccc2)cc1	70.09	8.6	46.73	> 50
COc1ccc(-c2c(-c3ccccc3)nc3sc(C(F)(F)F)nn23)cc1	42.32	30.6	29.62	
COc1ccc(-c2c(-c3ccc(S(C)(=O)=O)cc3)nc3sc(S(N)(=O)=O)nn23)cc1	61.29	13.3	54.28	> 50
CSc1ccc(-c2nc3sc(C(F)(F)F)nn3c2-c2ccccc2)cc1	54.16	14.2	37.64	
COc1ccc(-c2nc3sc(S(N)(=O)=O)nn3c2-c2ccc(OC)cc2)cc1	37.05	28.1	24.68	
